IC50 and EC50 data for 18 compounds are collected here from ChEMBL document CHEMBL1135197, “The synthesis and biological evaluation of a series of potent dual inhibitors of farnesyl and geranyl-Geranyl protein transferases” (Bioorg Med Chem Lett, 2002).

Assay [1] deals with T1, Protein farnesyltransferase (Homo sapiens, UniProt P49354+P49356). Briefly: The concentration required to displace 50% of a highly potent radiolabeled FPTase inhibitor. The class given is protein-complex assay.
The target of assay [2] is T2, Geranylgeranyl transferase type I (Homo sapiens, UniProt P49354+P53609). Briefly: (§1) Inhibition of [1-3H]-GGPP incorporation into biotinylated K4B-Ras peptide by geranylgeranyl transferase in the presence of 5 mM ATP. The class given is protein-complex assay. The gist of the method:
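Scintillation proximity assay: GGPTase reaction of [1-3H]GGPP with a biotinylated peptide of the K4B-Ras C-terminus at several inhibitor concentrations. IC50 is the concentration cutting radiolabel incorporation by 50% relative to uninhibited controls. Values are the mean of at least two determinations.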

In assay [3] the target is T1, Protein farnesyltransferase. Put plainly: Inhibitor of Farnesyl protein transferase (FTPase) required to reduce radiolabel [1-3H] incorporation by 50%. The class given is protein-complex assay. The gist of the method:
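Purified recombinant FPTase transfers [1-3H]FPP onto a recombinant protein substrate carrying the K-ras C-terminus. IC50 is the inhibitor concentration that lowers radiolabel incorporation by 50% relative to uninhibited controls. Values are the mean of at least two determinations.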

Assay [4] concerns the target T2, Geranylgeranyl transferase type I. Put plainly: Inhibition of geranylgeranylation of the C-terminal CAAX sequence of Rap 1a in PSN-1 cells. The class given is functional, cell-based. The method in brief: (§2)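 PSN-1 cells; the read-out is inhibition of geranylgeranylation at the C-terminal CAAX sequence of Rap 1a, reported as EC50. Values are the mean of at least two determinations.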

Assay [5] concerns the target T1, Protein farnesyltransferase. Briefly: Inhibition of Farnesyl protein transferase radiolabel [1-3H] incorporation. Type of assay: protein-complex assay.
For assay [6] the target is unchanged. Put plainly: Displacement of radiolabeled farnesyl transferase inhibitor. The class given is protein-complex assay.
Assay [7] concerns the target T2, Geranylgeranyl transferase type I. Described as §1. The class given is protein-complex assay. The method in brief:
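Scintillation proximity assay: GGPTase reaction of [1-3H]GGPP with a biotinylated peptide of the K4B-Ras C-terminus at several inhibitor concentrations. Values are the mean of at least two determinations.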
The source holds these as a separate data set.

The target is the same in assay [8]. Put plainly: Inhibition of geranylgeranylation of C-terminal CAAX sequence of Rap 1a in PSN-1 cells. Type of assay: functional, cell-based. The method in brief:
as §2

Several values for one entry are separate records, joined by “and”; a condition that tells them apart may be missing. Equal entries are not always repeated.

By IC50 is commonly meant the concentration needed to halve the response being measured. Take `N#Cc1ccc(Cn2cncc2CN2CCN(C(=O)OCc3cccc4c3OCO4)CC2)cc1`: the IC50 in assay [1] was 10.9 nM; in assay [2] it was 19.8 nM; in assay [3], 15.5 nM.
As usually defined, the EC50 is the midpoint of the concentration-response curve. High values mean lower potency in that assay, low ones higher potency in that assay. As to `CCOc1ccccc1COC(=O)N1CCN(Cc2cncn2Cc2ccc(C#N)cc2)CC1`, the IC50 in assay [1] was 4.52 nM; in assay [2], 0.32 nM; in assay [3], 1.6 nM. The same compound returned an EC50 in assay [4] of 71 nM.
As for `Cc1ncc(CN2CCN(C(=O)OCc3ccccc3OC(F)(F)F)CC2)n1Cc1ccc(C#N)cc1`, the IC50 in assay [5] is 0.33 nM; in assay [6], 0.34 nM; in assay [7], 53 nM. In assay [8], this compound had an EC50 of 660 nM.
`N#Cc1ccc(Cn2cncc2CN2CCN(C(=O)OCc3ccc4c(c3)OCO4)CC2)cc1`: the IC50 in assay [2] was found to be 121 nM; in assay [3], 102 nM.
Take `Cc1cccc(COC(=O)N2CCN(Cc3cncn3Cc3ccc(C#N)cc3)CC2)c1`: the IC50 in assay [1] was found to be 166 nM; in assay [2], 76 nM; in assay [3] it was 34 nM.
For `N#Cc1ccc(Cn2cncc2CN2CCN(C(=O)OCc3ccccc3Cl)CC2)cc1`, in that order: 7.95 nM, 0.68 nM and 6.8 nM.
For `COc1ccccc1COC(=O)N1CCN(Cc2cncn2Cc2ccc(C#N)cc2)CC1`, the IC50 in assay [1] is 4 nM and 27 nM; in assay [2], 0.84 nM; in assay [3] it was 3.1 nM.
On to `COCc1ccccc1COC(=O)N1CCN(Cc2cncn2Cc2ccc(C#N)cc2)CC1`, for which the values for the half-maximal inhibitory concentration (IC50) in assay [1], in assay [2] and in assay [3] were 9.1 nM, 0.32 nM and 6.1 nM, respectively.
Consider `COCc1ccccc1COC(=O)N1CCN(Cc2cnc(C)n2Cc2ccc(C#N)cc2)CC1`, for which the IC50 was determined as 17 nM in assay [5], 3.17 nM in assay [6] and 178 nM in assay [7]. In addition, a half-maximal response in assay [8] (EC50) required 680 nM.
For `COc1ncccc1COC(=O)N1CCN(Cc2cncn2Cc2ccc(C#N)cc2)CC1`, the IC50 in assay [1] was 13 nM; in assay [2], 48 nM; in assay [3], 18 nM.
Regarding `N#Cc1ccc(Cn2cncc2CN2CCN(C(=O)OCc3cccc(OC(F)(F)F)c3)CC2)cc1`, the results for the IC50 in assay [1], in assay [2] and in assay [3] were 12.1 nM, 74 nM and 13.4 nM, respectively.
Turning to `CCOc1ccccc1COC(=O)N1CCN(Cc2cnc(C)n2Cc2ccc(C#N)cc2)CC1`, the IC50 stood at 1.13 nM in assay [1], 80 nM in assay [2] and 1.5 nM in assay [3].
Turning to `CCOc1ncccc1COC(=O)N1CCN(Cc2cncn2Cc2ccc(C#N)cc2)CC1`, the figures for the IC50 in assay [1], in assay [2] and in assay [3] were 8.67 nM, 8.7 nM and 5 nM, respectively.
With `Cc1ncc(CN2CCN(C(=O)OCc3ccccc3)CC2)n1Cc1ccc(C#N)cc1`, the IC50 was 789 nM in assay [2] and 19 nM in assay [3].
`N#Cc1ccc(Cn2cncc2CN2CCN(C(=O)OCc3ccccc3OC(F)(F)F)CC2)cc1`: the IC50 stood at 2.2 nM in assay [1], 0.16 nM in assay [2] and 0.36 nM in assay [3]. This compound gave an EC50 in assay [4] of 18 nM.
`CS(=O)(=O)c1ccccc1COC(=O)N1CCN(Cc2cncn2Cc2ccc(C#N)cc2)CC1`: the IC50 in assay [2] was found to be 18 nM; in assay [3], 99 nM.
As to `N#Cc1ccc(Cn2cncc2CN2CCN(C(=O)OCc3ccccc3CC(F)(F)F)CC2)cc1`, the IC50 stood at 0.85 nM in assay [1], 4.82 nM in assay [2] and 2.5 nM in assay [3]. Moreover, in assay [4], a half-maximal response (EC50) required 50 nM.
Regarding `Cc1ccccc1COC(=O)N1CCN(Cc2cncn2Cc2ccc(C#N)cc2)CC1`, the IC50 in assay [1] was 62.9 nM; in assay [7], 9.1 nM; in assay [3], 6.4 nM.
